ChEMBL document CHEMBL1914423, “New imidazo[2,1-b]thiazole derivatives: synthesis, in vitro anticancer evaluation, and in silico studies” (Eur J Med Chem, 2011)

Key:
UACC-257 = assay: Anticancer activity against human UACC257 cells assessed as cell growth at 10^-5 M after 48 hrs by SRB assay; assay type: functional; conditions: UACC-257, 48 h, read-out: Activity
Outline: (§1)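 NCI-60 single-dose screen: cells in RPMI 1640 with 5% FBS and 2 mM L-glutamine, plated at 5000–40,000 cells/well by doubling time, and preincubated 24 h at 37 °C. Compound given at one concentration from DMSO stock. Cells TCA-fixed and SRB-stained, absorbance at 515 nm. Percent growth relative to time-zero and untreated controls; inhibition % = 100 − growth %.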

ACHN = assay: Anticancer activity against human ACHN cells assessed as cell growth at 10^-5 M after 48 hrs by SRB assay; assay type: functional; conditions: read-out: Activity
Outline: (§2)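 NCI-60 single-dose screen at one concentration. Cells grown in RPMI 1640 with 5% FBS and 2 mM L-glutamine, plated at 5000–40,000 cells/well, and pre-incubated 24 h at 37 °C in 5% CO2 before DMSO-dissolved drug was added. Cells fixed with TCA, SRB-stained, absorbance read at 515 nm. Percent growth calculated against time-zero and untreated control plates.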

RXF 393 = assay: Anticancer activity against human RXF393 cells assessed as cell growth at 10^-5 M after 48 hrs by SRB assay; assay type: functional; conditions: RXF 393, 48 h, read-out: Activity
SF-539 = assay: Anticancer activity against human SF539 cells assessed as cell growth at 10^-5 M after 48 hrs by SRB assay; assay type: functional; conditions: SF-539, 48 h, read-out: Activity
NCI-H522 = assay: Anticancer activity against human NCI-H522 cells assessed as cell growth at 10^-5 M after 48 hrs by SRB assay; assay type: functional; conditions: NCI-H522, 48 h, read-out: Activity
[1] = Antiproliferative activity against human A375P cells after 48 hrs by MTT assay; assay type: functional, cell-based
Outline: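 A375P cells in DMEM with 10% FBS at 37 °C, 5% CO2. Seeded at 5×10³ cells/well, held 24 h, then treated with 12-point 3-fold serial dilutions for 48 h. Viability by MTT reduction. IC50 values are means of triplicate experiments.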

OVCAR-4 = assay: Anticancer activity against human OVCAR4 cells assessed as cell growth at 10^-5 M after 48 hrs by SRB assay; assay type: functional; conditions: OVCAR-4, 48 h, read-out: Activity
BT-549 = assay: Anticancer activity against human BT549 cells assessed as cell growth at 10^-5 M after 48 hrs by SRB assay; assay type: functional; conditions: BT-549, 48 h, read-out: Activity; outline: as §2
MDA-MB-435 = assay: Anticancer activity against human MDA-MB-435 cells assessed as cell growth at 10^-5 M after 48 hrs by SRB assay; assay type: functional; conditions: MDA-MB-435, 48 h, read-out: Activity
SN12C = assay: Anticancer activity against human SN12C cells assessed as cell growth at 10^-5 M after 48 hrs by SRB assay; assay type: functional; conditions: read-out: Activity
MOLT-4 = assay: Anticancer activity against human MOLT4 cells assessed as cell growth at 10^-5 M after 48 hrs by SRB assay; assay type: functional; conditions: MOLT-4, 48 h, read-out: Activity
T47D = assay: Anticancer activity against human T47D cells assessed as cell growth at 10^-5 M after 48 hrs by SRB assay; assay type: functional; conditions: read-out: Activity; outline: as §1
SW-620 = assay: Anticancer activity against human SW620 cells assessed as cell growth at 10^-5 M after 48 hrs by SRB assay; assay type: functional; conditions: SW-620, 48 h, read-out: Activity; outline: as §1
MDA-MB-231 = assay: Anticancer activity against human MDA-MB-231 cells assessed as cell growth at 10^-5 M after 48 hrs by SRB assay; assay type: functional; conditions: MDA-MB-231, 48 h, read-out: Activity; outline: as §2
NCI-H322M = assay: Anticancer activity against human NCI-H322M cells assessed as cell growth at 10^-5 M after 48 hrs by SRB assay; assay type: functional; conditions: read-out: Activity
HCC 2998 = assay: Anticancer activity against human HCC2998 cells assessed as cell growth at 10^-5 M after 48 hrs by SRB assay; assay type: functional; conditions: HCC 2998, 48 h, read-out: Activity; outline: as §2
SK-MEL-2 = assay: Anticancer activity against human SK-MEL-2 cells assessed as cell growth at 10^-5 M after 48 hrs by SRB assay; assay type: functional; conditions: SK-MEL-2, 48 h, read-out: Activity
HT-29 = assay: Anticancer activity against human HT-29 cells assessed as cell growth at 10^-5 M after 48 hrs by SRB assay; assay type: functional; conditions: HT-29, 48 h, read-out: Activity; outline: as §2
IGROV-1 = assay: Anticancer activity against human IGROV1 cells assessed as cell growth at 10^-5 M after 48 hrs by SRB assay; assay type: functional; conditions: IGROV-1, 48 h, read-out: Activity; outline: as §2
Malme-3M = assay: Anticancer activity against human MALME-3M cells assessed as cell growth at 10^-5 M after 48 hrs by SRB assay; assay type: functional; conditions: read-out: Activity; outline: as §2
OVCAR-3 = assay: Anticancer activity against human OVCAR3 cells assessed as cell growth at 10^-5 M after 48 hrs by SRB assay; assay type: functional; conditions: OVCAR-3, 48 h, read-out: Activity
UACC-62 = assay: Anticancer activity against human UACC62 cells assessed as cell growth at 10^-5 M after 48 hrs by SRB assay; assay type: functional; conditions: UACC-62, 48 h, read-out: Activity; outline: as §1
UO-31 = assay: Anticancer activity against human UO31 cells assessed as cell growth at 10^-5 M after 48 hrs by SRB assay; assay type: functional; conditions: UO-31, 48 h, read-out: Activity; outline: as §1
CAKI-1 = assay: Anticancer activity against human Caki1 cells assessed as cell growth at 10^-5 M after 48 hrs by SRB assay; assay type: functional; conditions: CAKI-1, 48 h, read-out: Activity; outline: as §2
HCT-116 = assay: Anticancer activity against human HCT116 cells assessed as cell growth at 10^-5 M after 48 hrs by SRB assay; assay type: functional; conditions: HCT-116, 48 h, read-out: Activity; outline: as §2
HL-60(TB) = assay: Anticancer activity against human HL-60(TB) cells assessed as cell growth at 10^-5 M after 48 hrs by SRB assay; assay type: functional; conditions: HL-60, 48 h, read-out: Activity
Outline: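 NCI-60 single-dose screen. Cells in RPMI 1640 with 5% FBS and 2 mM L-glutamine were plated at 5000–40,000 cells/well and preincubated 24 h at 37 °C before one compound concentration. Time-zero plates were TCA-fixed at drug addition. For suspension cells, settled cells were fixed with cold TCA, then SRB-stained and read at 515 nm. Percent growth was calculated from time-zero, control and treated absorbances.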

M14 = assay: Anticancer activity against human M14 cells assessed as cell growth at 10^-5 M after 48 hrs by SRB assay; assay type: functional; conditions: M14, 48 h, read-out: Activity; outline: as §2
RPMI-8226 = assay: Anticancer activity against human RPMI8226 cells assessed as cell growth at 10^-5 M after 48 hrs by SRB assay; assay type: functional; conditions: RPMI-8226, 48 h, read-out: Activity
SK-MEL-28 = assay: Anticancer activity against human SK-MEL-28 cells assessed as cell growth at 10^-5 M after 48 hrs by SRB assay; assay type: functional; conditions: SK-MEL-28, 48 h, read-out: Activity

Structure (SMILES) | growth at 10 µM (UACC-257) [%] | growth at 10 µM (ACHN) [%] | growth at 10 µM (RXF 393) [%] | growth at 10 µM (SF-539) [%] | growth at 10 µM (NCI-H522) [%] | IC50 [1] [µM] | growth at 10 µM (OVCAR-4) [%] | growth at 10 µM (BT-549) [%] | growth at 10 µM (MDA-MB-435) [%] | growth at 10 µM (SN12C) [%] | growth at 10 µM (MOLT-4) [%] | growth at 10 µM (T47D) [%] | growth at 10 µM (SW-620) [%] | growth at 10 µM (MDA-MB-231) [%] | growth at 10 µM (NCI-H322M) [%] | growth at 10 µM (HCC 2998) [%] | growth at 10 µM (SK-MEL-2) [%] | growth at 10 µM (HT-29) [%] | growth at 10 µM (IGROV-1) [%] | growth at 10 µM (Malme-3M) [%] | also measured
O=C(NCCNc1nccc(-c2c(-c3cccc(O)c3)nc3sccn23)n1)c1cc(C(F)(F)F)cc(C(F)(F)F)c1 | 66.5 | 88.3 | 107 | 113 | 97.6 | > 10 | 129 | 108 | 59.2 | 102 | 87.7 | 88.5 | 117 | 101 | 122 | 129 | 101 | 63.1 | 93 | 27 | growth at 10 µM (OVCAR-3): 108%; growth at 10 µM (UACC-62): 27.5%; growth at 10 µM (UO-31): 94.6%; growth at 10 µM (CAKI-1): 96.8%; growth at 10 µM (HCT-116): 102%; growth at 10 µM (HL-60(TB)): 123%; growth at 10 µM (M14): 38.2%; growth at 10 µM (RPMI-8226): 91%; growth at 10 µM (SK-MEL-28): 61.8%
O=C(NCCNc1nccc(-c2c(-c3cccc(O)c3)nc3sccn23)n1)c1ccccc1 | 11.3 | 60.5 | 62.6 | 73.2 | 72.7 | 0.5 | 98 | 61.4 | 24 | 66.4 | 67.1 | 58.6 | 78.2 | 80 | 101 | 97.8 | 45.5 | 65.4 | 57.4 | 9.31 | growth at 10 µM (OVCAR-3): 92.3%; growth at 10 µM (UACC-62): 0.9%; growth at 10 µM (UO-31): 87.7%; growth at 10 µM (CAKI-1): 87.9%; growth at 10 µM (HCT-116): 42.5%; growth at 10 µM (HL-60(TB)): 93.3%; growth at 10 µM (M14): 15.3%; growth at 10 µM (RPMI-8226): 76.8%; growth at 10 µM (SK-MEL-28): 37.8%
O=C(NCCNc1nccc(-c2c(-c3cccc(O)c3)nc3sccn23)n1)Nc1ccccc1 | 46.2 | 85.3 | 86.3 | 62.4 | 57 | > 10 | 123 | 96.2 | 31.1 | 64.3 | 65.5 | 74.1 | 63.3 | 85.9 | 113 | 94.7 | 97.5 | 61.9 | 99.9 | 36.1 | growth at 10 µM (OVCAR-3): 112%; growth at 10 µM (UACC-62): 24.6%; growth at 10 µM (UO-31): 86.6%; growth at 10 µM (CAKI-1): 111%; growth at 10 µM (HCT-116): 67.5%; growth at 10 µM (HL-60(TB)): 95.1%; growth at 10 µM (M14): 24%; growth at 10 µM (RPMI-8226): 58.3%; growth at 10 µM (SK-MEL-28): 57.4%
O=C(NCCNc1nccc(-c2c(-c3cccc(O)c3)nc3sccn23)n1)c1ccccc1O | 14.8 | 46.1 | 50.9 | 61.9 | 29 | 3.2 | 96.2 | 45.7 | 14.3 | 48 | 46.2 | 61.8 | 77.9 | 48.4 | 72.3 | 81 | 13.9 | 49.2 | 31.6 | 14.6 | growth at 10 µM (OVCAR-3): 60.2%; growth at 10 µM (UACC-62): 0.53%; growth at 10 µM (UO-31): 34.6%; growth at 10 µM (CAKI-1): 24.3%; growth at 10 µM (HCT-116): 25.9%; growth at 10 µM (HL-60(TB)): 59.8%; growth at 10 µM (M14): 16.7%; growth at 10 µM (RPMI-8226): 11.6%; growth at 10 µM (SK-MEL-28): 41.4%
